According to PMC11298890 (iScience, 2024):
Read-outs that look alike come from different tables or passages of the source.

Legend:
PfPRS [1] = molecular target: T1, PfPRS (Plasmodium falciparum, UniProt Q8I5R7); assay type: binding; settings: Enzyme:Compound 1:50
T1 sequence (Q8I5R7 250-746 limits assumed): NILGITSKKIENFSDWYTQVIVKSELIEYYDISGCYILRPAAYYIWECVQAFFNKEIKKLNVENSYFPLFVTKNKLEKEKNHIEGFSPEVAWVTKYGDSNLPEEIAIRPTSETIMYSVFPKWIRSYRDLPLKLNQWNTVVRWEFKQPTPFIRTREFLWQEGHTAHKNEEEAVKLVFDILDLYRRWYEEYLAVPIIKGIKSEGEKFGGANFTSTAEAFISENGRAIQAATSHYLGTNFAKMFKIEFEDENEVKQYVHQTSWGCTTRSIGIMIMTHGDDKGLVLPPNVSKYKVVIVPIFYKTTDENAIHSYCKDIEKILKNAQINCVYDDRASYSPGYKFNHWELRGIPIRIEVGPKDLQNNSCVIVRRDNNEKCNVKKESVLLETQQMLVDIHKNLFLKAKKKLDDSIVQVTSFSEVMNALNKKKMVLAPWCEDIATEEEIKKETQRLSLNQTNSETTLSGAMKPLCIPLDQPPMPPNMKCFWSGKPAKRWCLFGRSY

PfPRS [2] = molecular target: T1, PfPRS; test: Microscale thermophoresis; assay type: binding; settings: for Kd: Kd-Pf
How it was run: (§1)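 Recombinant tag-cleaved PRS (affinity, heparin and gel-filtration purified) labelled on lysines with Red-NHS 2nd-generation dye and held at 100 nM. Kd from MST; two independent replicates.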

PfPRS [3] = molecular target: T1, PfPRS; test: Aminoacylation activity inhibition assay; assay type: biochemical
HsPRS [4] = molecular target: T2, HsPRS (Homo sapiens, UniProt P07814); test: Microscale thermophoresis; assay type: binding; settings: Kd-Hs
T2 sequence (P07814 1007-1512 limits assumed): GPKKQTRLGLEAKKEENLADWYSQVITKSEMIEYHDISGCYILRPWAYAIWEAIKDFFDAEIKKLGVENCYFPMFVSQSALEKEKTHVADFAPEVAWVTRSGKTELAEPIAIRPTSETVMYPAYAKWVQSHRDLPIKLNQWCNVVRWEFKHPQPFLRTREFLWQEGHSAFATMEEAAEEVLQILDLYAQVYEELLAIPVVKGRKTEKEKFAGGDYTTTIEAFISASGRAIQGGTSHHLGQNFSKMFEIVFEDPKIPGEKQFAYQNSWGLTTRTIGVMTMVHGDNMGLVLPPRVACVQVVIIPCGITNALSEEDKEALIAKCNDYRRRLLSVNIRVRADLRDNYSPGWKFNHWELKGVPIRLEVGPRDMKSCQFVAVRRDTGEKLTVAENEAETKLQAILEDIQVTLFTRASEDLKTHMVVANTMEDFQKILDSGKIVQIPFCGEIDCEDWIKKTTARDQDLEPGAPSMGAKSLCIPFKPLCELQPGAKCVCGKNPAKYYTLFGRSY
How it was run: as §1

[5] = system: Plasmodium falciparum 3D7; test: Asexual blood stage parasite growth inhibition; assay type: cell-based; settings: 3D7, 48 h, read-out: Pf-EC50 (ABS), Pf 3D7, 48 h
HsPRS [6] = molecular target: T2, HsPRS; assay type: binding
HsPRS [7] = molecular target: T2, HsPRS; test: Aminoacylation activity inhibition assay; assay type: biochemical
[8] = replicate n = 1, MST, individual replicate 1
[9] = replicate n = 2, MST, individual replicate 2

## O=C(CC1NCCCC1O)Cn1cnc2cc(Br)c(Cl)cc2c1=O (centres unmarked) [HFG, Halofuginone]
PfPRS [1]; in presence of ATP (2 mM)
  PfPRS melting temperature (Tm): 87.7 °C
PfPRS [1]; in presence of L-pro (2 mM)
  PfPRS melting temperature (Tm): 54.7 °C
PfPRS [1]; in presence of L-pro + ATP (2 mM)
  PfPRS melting temperature (Tm): 86.6 °C
PfPRS [2]; Kd-Hs / Kd-Pf
  SI-Kd (Hs/Pf): 0.7
PfPRS [2]; [8]
  Kd: 74.8 nM
PfPRS [2]; [9]
  Kd: 72.9 nM
PfPRS [3]
  IC50: 2.8 nM
PfPRS [3]; IC50 of the human enzyme divided by that of the plasmodium enzyme
  SI-IC50 (Hs/Pf): 3.9
HsPRS [4]; [8]
  Kd: 42.4 nM
HsPRS [4]; [9]
  Kd: 61.9 nM
[5]
  EC50: 0.2 nM
HsPRS [6]
  HsPRS ΔTm from Apo Tm: 61.4 (11.6) °C
HsPRS [6]; enzyme + inhibitor only, no substrate, Enzyme:Compound 1:100
  HsPRS melting temperature (Tm): 61.4 (11.6) °C
HsPRS [7]
  IC50: 10.9 nM
